Assay outcomes as filed in PubChem BioAssay.
HTRA1 inhibitor: HTRA1 serine protease inhibitors, primary screen, biochemical, fluorescence polarization, HTS. recombinant HTRA1, FP-rhodamine activity-based probe. inhibition, % at 5.96 µM. 0.5% of 340,000 active. AID 504803, 2011; in the data active = inhibition above about 36%
Target sequence (Q92743 whole entry, looked up): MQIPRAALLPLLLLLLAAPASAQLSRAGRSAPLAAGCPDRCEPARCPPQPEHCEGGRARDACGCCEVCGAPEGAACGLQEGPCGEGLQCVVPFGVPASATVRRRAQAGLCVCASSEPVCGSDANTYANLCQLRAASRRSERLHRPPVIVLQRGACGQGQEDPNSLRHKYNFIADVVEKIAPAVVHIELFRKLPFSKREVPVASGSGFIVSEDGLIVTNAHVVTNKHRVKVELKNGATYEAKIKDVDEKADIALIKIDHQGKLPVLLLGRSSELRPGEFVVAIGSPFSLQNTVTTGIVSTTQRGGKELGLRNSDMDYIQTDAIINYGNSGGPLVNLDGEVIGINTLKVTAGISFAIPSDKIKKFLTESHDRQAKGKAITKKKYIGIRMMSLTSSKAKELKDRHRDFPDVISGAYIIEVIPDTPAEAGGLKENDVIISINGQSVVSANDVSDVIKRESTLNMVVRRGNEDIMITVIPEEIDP
mABHD4 FP: ABHD4 inhibitors, primary screen, biochemical, fluorescence polarization, mouse; (Lyso)-N-acylphosphatidylethanolamine lipase (Mus musculus), Q8VD66; purified mABHD4, FP-Rh probe fluorescence polarization; inhibition, % at 8.92 µM; 0.54% of 370,000 active;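 active = inhibition exceeding the mean over every tested compound plus 3 SD, cut at about 30% in these data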
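Assay system: mouse ABHD4 enzyme, wild type / Also added: fluorescent activity-based probe FP-Rh / Doses: single nominal dose of 8.92 µM, 0.89% DMSO final / Timing: 45 min compound pre-incubation plus 60 min probe step, 25 °C / Signal: FP readout, ex 525 nm / em 598 nm / Control set: S159A mutant/DMSO as 100%, compound-well median as 0%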
GASC-1 inh: inhibitors of GASC-1 histone demethylase, primary screen, biochemical, fluorescence, DELFIA europium. inhibition, % at 2.35 µM. AID 2099, 2009. Lysine-specific demethylase 4C (Homo sapiens), Q9H3R0. 0.069% of 330,000 active. GST-JMJD2C(1-420) H3K9me3 demethylation;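 active = more than half of a compound's replicate wells show inhibition beyond 50%, single wells judged on their own value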;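 note: signal counts dimethyl H3K9 product captured on neutravidin plate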
PRMT1 inh: PRMT1 methyltransferase inhibitors, primary screen, biochemical, fluorescence polarization; Protein arginine N-methyltransferase 1 (Homo sapiens), Q99873; recombinant PRMT1, activity-based probe fluorescence polarization; inhibition, % at 2.79 µM; 1.3% of 370,000 active; AID 652257, 2013;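 active = inhibition above about 21% made by adding two undisclosed values, limit read from the data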
SIAE primary: human SIAE inhibitors, primary screen, biochemical, fluorescence polarization, FP-Rh probe, 1536-well HTS; Sialate O-acetylesterase (Homo sapiens), Q9HAT2; SIAE FP-Rh probe binding; inhibition, % at 9.66 µM; 0.69% of 370,000 active;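 active = inhibition above a cutoff: mean of compounds within the control limits plus 3 SD of those, cut at about 17% in these data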
SIAE inh conf: human SIAE inhibitors, retest, confirmation, biochemical, fluorescence polarization, FP-Rh probe, triplicate. 13% of 2,300 active. inhibition, % at 9.66 µM. shares compounds with SIAE primary. SIAE FP-Rh activity-based probe;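 active = mean inhibition of the replicates above the hit cutoff set in the primary screen, cut at about 17% in these data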;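 note: inhibitors lower polarization as more probe stays unbound to SIAE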
Each line names hits and unclear results; the compound was inactive in the other large screens (follow-up assays come after a bar, where shown). Sampled rows, rich in hits. Any-hit rate of the full collection: about 2.4%.

COc1ccccc1C=NNC(=O)NN=Cc1ccccc1OC	none (no result: GASC-1 inh)
O=C(N/N=C\c1ccccn1)c1cccc(C(=O)N/N=C\c2ccccn2)n1	SIAE primary 21 | SIAE inh conf 21
CC(C)(C)C(=O)N1CCN(c2nc3ccc(Cl)cc3s2)CC1	SIAE primary 17.6 | SIAE inh conf inactive
C=CCn1c(SCC(C)=O)nc2sc3c(c2c1=O)CCC3	none
c1ccc(-c2cc3nc(NCc4ccc5c(c4)OCO5)ccn3n2)cc1	none (no result: HTRA1 inhibitor, GASC-1 inh)
O=C(Nc1ccc2c(c1)OCO2)c1ccc(N2CCCC2)c([N+](=O)[O-])c1	SIAE primary 22.2 | SIAE inh conf inactive
CC1(C)CC(=O)C2=C(C1)N(c1ccc(F)cc1)C(N)=C(C#N)C2c1cccs1 (stereo unspecified)	SIAE primary 31 | SIAE inh conf inactive
CSc1nnc([C@@H](NC(=O)OC(C)(C)C)C(C)C)o1	SIAE primary 18 | SIAE inh conf inactive
COc1ccc(OC(=O)Nc2ccccc2)cc1	SIAE primary 19 | SIAE inh conf inactive
O=C(OCC#CCSc1nnc(-c2ccccc2Cl)o1)c1ccc(F)cc1	none (no result: HTRA1 inhibitor, GASC-1 inh)
CC1COCC(C)N1S(=O)(=O)c1ccc2c(c1)CCN2C(=O)C1CCC1 (stereo unspecified)	none (no result: HTRA1 inhibitor, GASC-1 inh)
Cn1nccc1C(=O)Nc1ccc(S(=O)(=O)N2CCCC2)cc1	SIAE primary 17.9 | SIAE inh conf inactive
COCCNc1nc(Nc2ccc(C)cc2C)c2sccc2n1	none (no result: HTRA1 inhibitor, GASC-1 inh)
CC(COc1ccc(C(F)(F)F)cc1)CN1CCC(C(O)(c2ccccc2)c2ccccc2)CC1 (stereo unspecified)	none (no result: HTRA1 inhibitor, GASC-1 inh)
Cc1cccc(OCC(=O)NN2C(=O)C3C4C=CC(O4)C3C2=O)c1 (stereo unspecified)	none
COC(=O)CCCc1nc2ccccc2s1	SIAE primary 63.0 | SIAE inh conf inactive
O=C1c2ccccc2C(=O)c2cc(N3CCCCC3)ccc21	SIAE primary 22 (no result: GASC-1 inh) | SIAE inh conf 42
O=C(Nc1ccc(Nc2ccccc2)cc1)c1ccc(Cl)cc1	none
COc1ccc(-c2csc(NC(=O)Nc3ccccc3)n2)cc1	SIAE primary 44 | SIAE inh conf inactive
Cn1c(SCC(=O)NC(=O)c2cccc([N+](=O)[O-])c2)nnc1-c1ccc(F)cc1	SIAE primary 23 | SIAE inh conf inactive
COc1ccc(C(=O)Nc2ccc(OCc3ccccc3)cc2)cc1[N+](=O)[O-]	none
CCO/C(C)=N/Oc1cccc(N(C)C)c1	mABHD4 FP 43, SIAE primary 23 (no result: HTRA1 inhibitor, GASC-1 inh) | SIAE inh conf inactive
COc1cc(C(C)=O)ccc1OCC(=O)NCc1ccccc1CN1CCCC1	none (no result: GASC-1 inh)
CSCCC(C(=O)NC1CCCC1)n1c(C2CCCC2)nc2ccccc21 (stereo unspecified)	none (no result: HTRA1 inhibitor, GASC-1 inh)
Cc1oc2c(CN3CCCC3)c(O)ccc2c(=O)c1-c1ccc(Br)cc1	none
CC1CCc2onc(C(=O)NCc3ccco3)c2C1 (stereo unspecified)	SIAE primary 21.4 | SIAE inh conf inactive
CC(C)N=C(N)N=C(N)Nc1ccc(Cl)cc1	none (no result: GASC-1 inh)
C/C(=N\Nc1cc(-c2ccccc2)nc(-c2ccccc2)n1)c1ccc(O)c(C)c1	SIAE primary 19 | SIAE inh conf inactive
COc1cccc(NC(=O)Nc2nc(-c3ccc(OC)c(OC)c3)cs2)c1	SIAE primary 34 | SIAE inh conf inactive
Cc1cc(C)c2[nH]c(C(=O)Nc3ccc4c(c3)OCO4)cc2c1	SIAE primary 18 | SIAE inh conf inactive
COc1ccc(-c2c(Cc3ccccc3)nc(NC(=O)c3ccccc3F)n2C)cc1	SIAE primary 41 (no result: HTRA1 inhibitor, GASC-1 inh) | SIAE inh conf inactive
CC(C)(C)c1cc(CSC(=S)NC2CCS(=O)(=O)C2)c(Br)c(C(C)(C)C)c1 (stereo unspecified)	none
COc1ccc(C(=O)OCCCN(C)C2CN(Cc3cn(Cc4ccccc4Cl)nn3)S(=O)(=O)C2)cc1OC (stereo unspecified)	none (no result: HTRA1 inhibitor, GASC-1 inh)
Cc1ccccc1C(=O)O/N=C(\N)Cc1cccs1	none
CCCCCCCCN1C(=O)[C@@H](CC(=O)NCc2cccs2)C[C@@]2(C(=O)OC)C1=C[C@H](C(C)C)O[C@@H]2C1CC1	none (no result: HTRA1 inhibitor, GASC-1 inh)
O=C(Cc1csc2ccccc12)NCC1CC1	none (no result: HTRA1 inhibitor, GASC-1 inh)
Cc1nc(NN)c2c3c(sc2n1)COC(C)(C)C3	SIAE primary 26.6 | SIAE inh conf inactive
COC(=O)[C@]12C[C@H](CC(=O)NCC34CC5CC(CC(C5)C3)C4)C(=O)N(CCc3ccc(OC)c(OC)c3)C1=C[C@H](C(C)(C)C)O[C@@H]2C	none (no result: HTRA1 inhibitor, GASC-1 inh)
O=C(CNC(=O)c1ccc(Cl)cc1Cl)OCN1C(=O)c2ccccc2C1=O	SIAE primary 19 | SIAE inh conf inactive
Cc1cccc(OCCn2cc(/C=N/NC(=O)c3ccncc3)c3ccccc32)c1	SIAE primary 31 | SIAE inh conf inactive
COC(=O)CN(Cc1cn(Cc2ccccc2)nn1)S(=O)(=O)c1ccccc1Br	none (no result: HTRA1 inhibitor, GASC-1 inh)
COc1ccc2ccccc2c1/C=N/NC(=O)c1cccc(Br)c1	none
COc1cc(C=Nn2c(-c3n[nH]c4c3CCC4)n[nH]c2=S)ccc1OCc1ccccc1	none (no result: HTRA1 inhibitor, GASC-1 inh)
Cc1ccc2cccc(N)c2n1	SIAE primary 32 | SIAE inh conf inactive
CC(=O)OCC(=O)C1CCC2C3CC=C4CC(O)CCC4(C)C3CCC12C (stereo unspecified)	none (no result: GASC-1 inh)
O=C1/C(=C/c2ccc(F)cc2)CCC1C1CCCC1 (stereo unspecified)	none
CC(=O)Nc1sc(N)nc1-c1ccccc1	none
Cc1cccc(S(=O)(=O)N2CCC[C@H]2C(=O)N2CCC[C@@H]2C(=O)NCc2ccccc2)c1	none (no result: HTRA1 inhibitor, GASC-1 inh)
O=C(NNC(=O)c1ccc2ccccc2c1O)Nc1ccc(F)cc1	SIAE primary 26 | SIAE inh conf inactive
CCc1nc2ccc(C(=O)NCCc3ccccn3)cn2c1N(C)Cc1ccc(N(C)C)cc1	SIAE primary 23 (no result: HTRA1 inhibitor, GASC-1 inh) | SIAE inh conf inactive
Cc1cc(C)cc(C(=O)NC(CC(N)=O)c2ccc(N3CCN(c4ccccc4)CC3)c([N+](=O)[O-])c2)c1 (stereo unspecified)	SIAE primary 21.5 | SIAE inh conf inactive
CCOC(=O)c1sc(=S)[nH]c1C	SIAE primary 18 (no result: GASC-1 inh) | SIAE inh conf inactive
O=C(NCc1ccccc1F)C1C2C=CC3(CN(Cc4ccccc4)C(=O)C13)O2 (stereo unspecified)	none (no result: HTRA1 inhibitor, GASC-1 inh)
